Laboratory results published in ChEMBL document CHEMBL1926552, “Design and synthesis of simplified taxol analogs based on the T-Taxol bioactive conformation” (Bioorg Med Chem, 2011).
pIC50: −log10 of the molar value. Converted amounts (≈) assume the structure as drawn. The source made the active and inactive calls. The calls are words filed in the database; no cut-off is given here.

Columns and labels:
Bos taurus [1] = organism: Bos taurus; assay: Induction of bovine brain beta-tubulin assembly assessed as prevention of temperature-induced microtubule disassembly at 60 uM at 4 degC by absorption spectrophotometric analysis relative to control
In short: (§1)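 Bovine brain tubulin, 15 µM final, in PMEG buffer (100 mM Pipes, 1 mM MgSO4, 2 mM EGTA, 1 mM GTP, pH 6.9), equilibrated to 37 °C and baseline recorded. Ligand (15 or 60 µM) added, and assembly followed as light scattering at OD 350 nm. The sample was then cooled to 4 °C to follow disassembly. DMSO was 10% v/v final; the control had tubulin plus DMSO only.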

Bos taurus [2] = organism: Bos taurus; assay: Induction of bovine brain alpha-tubulin assembly assessed as prevention of temperature-induced microtubule disassembly at 60 uM at 4 degC by absorption spectrophotometric analysis relative to control; in short: as §1
Bos taurus [3] = organism: Bos taurus; assay: Induction of bovine brain beta-tubulin assembly assessed as increase in formed microtubule concentration at 60 uM at 37 degC by absorption spectrophotometric analysis relative to control; in short: as §1
Bos taurus [4] = organism: Bos taurus; assay: Induction of bovine brain alpha-tubulin assembly assessed as increase in formed microtubule concentration at 60 uM at 37 degC by absorption spectrophotometric analysis relative to control; in short: as §1
A2780 = assay: Antiproliferative activity against human A2780 cells after 2 days by alamar blue assay; assay type: functional, cell-based; settings: A2780, 48 h
[5] = Solubility of the compound in buffer containing 10% DMSO; assay type: physicochemical
Bos taurus [6] = organism: Bos taurus; assay: Induction of bovine brain alpha-tubulin polymerization at 60 uM using DAPI staining-based by fluorescence assay relative to control
In short: (§2)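 Bovine brain tubulin was loaded with 5 mM GDP in PME buffer (100 mM Pipes, 1 mM MgSO4, 2 mM EGTA, pH 6.9), then gel-filtered into PMED (PME plus 0.1 mM GDP). Tubulin (8 µM, just below critical concentration) with 10 µM DAPI was equilibrated at 37 °C. Ligand (8 or 60 µM) in DMSO (10% v/v final) was added to start the reaction. Fluorescence (ex 360, em 450 nm) was read to steady state against a DMSO-only control.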

Bos taurus [7] = organism: Bos taurus; assay: Induction of bovine brain beta-tubulin polymerization at 60 uM using DAPI staining-based by fluorescence assay relative to control; in short: as §2
Bos taurus [8] = organism: Bos taurus; assay: Induction of bovine brain beta-tubulin polymerization at 8 uM using DAPI staining-based by fluorescence assay relative to control; in short: as §2
Bos taurus [9] = organism: Bos taurus; assay: Induction of bovine brain alpha-tubulin polymerization at 8 uM using DAPI staining-based by fluorescence assay relative to control; in short: as §2
Bos taurus [10] = organism: Bos taurus; assay: Induction of bovine brain beta-tubulin assembly assessed as prevention of temperature-induced microtubule disassembly at 15 uM at 4 degC by absorption spectrophotometric analysis relative to control; in short: as §1
Bos taurus [11] = organism: Bos taurus; assay: Induction of bovine brain alpha-tubulin assembly assessed as prevention of temperature-induced microtubule disassembly at 15 uM at 4 degC by absorption spectrophotometric analysis relative to control; in short: as §1
Bos taurus [12] = organism: Bos taurus; assay: Induction of bovine brain beta-tubulin assembly assessed as increase in formed microtubule concentration at 15 uM at 37 degC by absorption spectrophotometric analysis relative to control; in short: as §1
Bos taurus [13] = organism: Bos taurus; assay: Induction of bovine brain alpha-tubulin assembly assessed as increase in formed microtubule concentration at 15 uM at 37 degC by absorption spectrophotometric analysis relative to control; in short: as §1

Row | SMILES | Activity (Bos taurus [1]) | Activity (Bos taurus [2]) | Activity (Bos taurus [3]) | Activity (Bos taurus [4]) | pIC50 (A2780) | solubility [5] [µM] | Activity (Bos taurus [6]) | Activity (Bos taurus [7]) | Activity (Bos taurus [8]) | Activity (Bos taurus [9]) | Activity (Bos taurus [10]) | Activity (Bos taurus [11]) | Activity (Bos taurus [12]) | Activity (Bos taurus [13])
1 | O=C(N[C@H]1c2ccccc2OC/C=C/COc2cccc3c2[C@H](OC(=O)c2ccccc2)[C@@H]2C[C@@H](CN2C3)OC(=O)[C@@H]1O)c1ccccc1 | Active | Active | Active | Active | 5.39 | 60 (≈ 39.6 µg/mL) | inactive | inactive | – | – | – | – | – | –
2 | C=CCOc1cccc2c1[C@@H](OC(=O)c1ccccc1)[C@@H]1C[C@H](OC(=O)[C@H](O)[C@@H](NC(=O)c3ccccc3)c3ccccc3CC=C)CN1C2 | Active | Active | Active | Active | 4.62 | 60 (≈ 40.4 µg/mL) | inactive | inactive | – | – | – | – | – | –
3 | O=C(N[C@H]1c2ccccc2C/C=C/COc2cccc3c2[C@@H](OC(=O)c2ccccc2)[C@@H]2C[C@@H](CN2C3)OC(=O)[C@@H]1O)c1ccccc1 | Active | Active | Active | Active | 5.29 | 60 (≈ 38.7 µg/mL) | inactive | inactive | – | – | – | – | – | –
4 | O=C(N[C@H]1c2ccccc2OCC/C=C/COc2cccc3c2[C@H](OC(=O)c2ccccc2)[C@@H]2C[C@@H](CN2C3)OC(=O)[C@@H]1O)c1ccccc1 | Active | Active | Active | Active | 5.35 | 60 (≈ 40.5 µg/mL) | inactive | inactive | – | – | – | – | – | –
5 | C=CCCOc1ccccc1[C@H](NC(=O)c1ccccc1)[C@@H](O)C(=O)O[C@H]1C[C@H]2[C@@H](OC(=O)c3ccccc3)c3c(cccc3OCC=C)CN2C1 | Active | Active | Active | Active | 5.24 | 60 (≈ 42.2 µg/mL) | inactive | inactive | – | – | – | – | – | –
6 | O=C(N[C@H]1c2ccccc2C/C=C/COc2cccc3c2[C@H](OC(=O)c2ccccc2)[C@@H]2C[C@@H](CN2C3)OC(=O)[C@@H]1O)c1ccccc1 | Active | Active | Active | Active | 5.40 | 60 (≈ 38.7 µg/mL) | inactive | inactive | – | – | – | – | – | –
7 | C=CCOc1ccccc1[C@H](NC(=O)c1ccccc1)[C@@H](O)C(=O)O[C@H]1C[C@H]2[C@@H](OC(=O)c3ccccc3)c3c(cccc3OCC=C)CN2C1 | Active | Active | Active | Active | 5.08 | 60 (≈ 41.3 µg/mL) | inactive | inactive | – | – | – | – | – | –
8 | C=CCOc1cccc2c1[C@H](OC(=O)c1ccccc1)[C@@H]1C[C@H](OC(=O)[C@H](O)[C@@H](NC(=O)c3ccccc3)c3ccccc3CC=C)CN1C2 | Active | Active | Active | Active | 5.33 | 60 (≈ 40.4 µg/mL) | inactive | inactive | – | – | – | – | – | –
9 | CC(=O)O[C@H]1C(=O)[C@@]2(C)[C@H]([C@H](OC(=O)c3ccccc3)[C@]3(O)C[C@H](OC(=O)[C@H](O)[C@@H](NC(=O)c4ccccc4)c4ccccc4)C(C)=C1C3(C)C)[C@]1(OC(C)=O)CO[C@@H]1C[C@@H]2O | – | – | – | – | – | – | – | – | inactive | inactive | Active | Active | Active | Active
